High-throughput results: PubChem, Broad Institute
Shown is part of a subset that was picked to be rich in hits.
INS-1E rescue: rescue of cytokine-induced death in INS-1E beta cells; INS-1E cytokine-induced death, ATP luminescence, 48 h; normalised: neutral wells 0, positive control 100; protection from cytokine-induced ATP loss, % at 10 µM; hit rate 0.1% among 20,000;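 active = mean replicate protection from cytokine-induced ATP loss at least 50% and at least 75% of replicates each reaching 50%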
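Material: INS-1E rat cells; Quantity: 8000 cells/well; Buffer or medium: phenol-red-free RPMI with 5% fetal bovine serum; Probe or stimulus: cytokine cocktail of IFN-γ, TNF-α and IL-1β; Compound dosing: single test concentration per compound, delivered by pin transfer; Incubation: 48 h co-treatment, 10 min post-lysis read; Signal: CellTiter-Glo luminescence.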
T cruzi intra: inhibitors of intracellular Trypanosoma cruzi; hit rate 4.9% among 22,000; activity score (inhibition), % at 5.01 µM; intracellular Trypanosoma cruzi in host cells, plate reader; in the data active = activity score above about 55%;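 note: parasites and compound incubated about four days before reading; 0% = median of neutral control wells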
YB-1 expression: YB-1 expression inhibition | hit rate 0.37% among 30,000 | AID 434959 | U2OS, qRT-PCR YB-1 vs CDIP delta delta Cp, 16 h; hits give high values; zero = DMSO, each unit about twofold | delta delta Cp (YB-1 minus CDIP) (no concentration beside the values);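 active = delta delta Cp rounded down to an integer at or above 3, about 3 SD of DMSO wells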;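 note: higher means less YB-1 transcript or more CDIP transcript relative to DMSO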
* = called active by the depositor; / = no result given.

SMILES | INS-1E rescue | T cruzi intra | YB-1 expression
C=C(C)C(=O)Nc1ccc2c(c1)C(=O)NC2=O | / | / | 0.045
C[C@@H]1CN([C@H](C)CO)C(=O)Cc2cc(NS(=O)(=O)c3ccccc3)ccc2O[C@@H]1CN(C)Cc1ccc(C(=O)Nc2ccccc2N)cc1 | 1 | 58* | -0.22
C[C@@H]1CN([C@H](C)CO)C(=O)Cc2cc(NC(=O)Nc3ccc(F)cc3)ccc2O[C@@H]1CN(C)CC1CCCCC1 | 2 | 67* | 0.28
C[C@H](CO)N1C[C@H](C)[C@H](CN(C)S(=O)(=O)c2ccccc2)Oc2ncc(C#Cc3ccc(C(F)(F)F)cc3)cc2C1=O | / | 78* | 0.34
O=C(NO)c1cccc(C(=O)N/N=C/c2ccccc2Br)c1 | -8 | -5 | 0.29
O=C(CCCCCC(=O)Nc1ccccc1O)N/N=C/c1cc(Br)cc([N+](=O)[O-])c1O | -27 | 33 | -0.54
C[C@H]1CN([C@@H](C)CO)C(=O)Cc2cc(NC(=O)c3ccncc3)ccc2O[C@@H]1CN(C)Cc1ccc(C(=O)Nc2ccccc2N)cc1 | 10 | 32 | -0.023
C[C@H](CO)N1C[C@H](C)[C@H](CN(C)Cc2ccc(C(=O)O)cc2)Oc2c(NC(=O)c3ccncc3)cccc2C1=O | 8 | -27 | -0.019
C[C@H]1CN([C@@H](C)CO)C(=O)Cc2cc(NC(=O)Nc3ccc4c(c3)OCO4)ccc2O[C@@H]1CN(C)Cc1ccc(C(F)(F)F)cc1 | -42 | 71* | 0.23
Cc1oc2cc(OC(C)C)ccc2c(=O)c1-c1ccc2c(c1)OCCO2 | / | / | 6.9*
C[C@@H]1CN([C@H](C)CO)C(=O)c2cccc(NC(=O)NC3CCCCC3)c2O[C@H]1CN(C)CC1CCCCC1 | -57 | 83* | -0.7
CCc1nc2c(cnn2-c2ccccc2)c(=O)n1CCc1ccccc1 | / | / | 0.49
O=C1c2ccccc2C(=O)N1CC12CC3CC(CC(C3)C1)C2 | / | / | -0.069
C[C@H]1CN([C@@H](C)CO)C(=O)Cc2cc(NC(=O)Nc3ccccc3)ccc2O[C@@H]1CN(C)Cc1ccc(C(F)(F)F)cc1 | -24 | 27 | -0.00063
C[C@@H]1CN([C@H](C)CO)C(=O)c2cccc(NC(=O)Nc3ccccc3)c2O[C@H]1CN(C)CC1CC1 | -3 | -7 | -0.64
C[C@@H]1CN([C@H](C)CO)C(=O)Cc2cc(NC(=O)Nc3ccc(F)cc3)ccc2O[C@@H]1CN(C)Cc1ccc(C(=O)Nc2ccccc2N)cc1 | -15 | 60* | -0.55
Cc1ccc(S(=O)(=O)Nc2cccc3c2O[C@@H](CN(C)Cc2ccc(C(=O)Nc4ccccc4N)cc2)[C@@H](C)CN([C@@H](C)CO)C3=O)cc1 | 8 | 64* | -0.43
C[C@H]1CN([C@@H](C)CO)C(=O)c2cccc(NS(=O)(=O)c3ccc(Cl)cc3)c2O[C@@H]1CN(C)Cc1ccc(-c2ccccc2)cc1 | -5 | 36 | -0.16
COc1cc(O)c2c(c1)O[C@H](c1ccc(O)c(O)c1)[C@@H](O)C2=O | / | / | 0.94
COc1ccc(NC(=O)Nc2cccc3c2O[C@H](CN(C)Cc2ccc(C(=O)Nc4ccccc4N)cc2)[C@@H](C)CN([C@H](C)CO)C3=O)cc1 | 9 | 37 | -0.68
C[C@H]1CN([C@@H](C)CO)C(=O)c2cc(NC(=O)Nc3ccc(F)cc3)ccc2O[C@H]1CN(C)Cc1ccc(C(=O)Nc2ccccc2N)cc1 | -4 | 51 | -0.035
Cc1cccc(C(=O)NN(c2ccccc2)c2ccccc2)c1 | / | / | -0.057
C[C@H](CO)N1C[C@H](C)[C@@H](CN(C)Cc2ccc(Cl)c(Cl)c2)Oc2c(NC(=O)c3nc4ccccc4s3)cccc2C1=O | -28 | 69* | -0.12
C[C@@H]1CCCCO[C@@H](CN(C)C(=O)CCCN(C)C)[C@@H](C)CN([C@H](C)CO)C(=O)c2cc(NS(C)(=O)=O)ccc2O1 | -8 | / | 9.7*
C[C@H](CO)N1C[C@H](C)[C@H](CN(C)S(=O)(=O)c2ccccc2)Oc2ncc(C#Cc3ccccc3)cc2C1=O | / | 48 | -0.2
SMILES | INS-1E rescue | T cruzi intra | YB-1 expression
C[C@@H]1CN([C@@H](C)CO)C(=O)Cc2cc(NC(=O)CCC(F)(F)F)ccc2O[C@@H]1CN(C)Cc1ccc(Oc2ccccc2)cc1 | -62 | 9 | -0.038
O=C(NO)c1cccc(C(=O)N/N=C/c2cccc(B(O)O)c2)c1 | 3 | -22 | -0.26
CC(C)Oc1ccc2c(=O)cc(-c3ccccc3)oc2c1 | / | / | 0.11
COc1ccc(/C=C2/SC(=S)N(C)C2=O)cc1 | / | / | 0.25
O=S(=O)(/N=C1\SCCN1S(=O)(=O)c1ccc(Cl)cc1)c1ccc(Cl)cc1 | / | / | 0.44
C[C@H]1CN([C@@H](C)CO)C(=O)c2cccc(NS(=O)(=O)c3ccc(Cl)cc3)c2O[C@H]1CN(C)Cc1ccc(C(=O)Nc2ccccc2N)cc1 | 8 | 60* | -0.11
FC(F)(F)c1cc(-c2ccc3ccccc3c2)no1 | / | / | -0.2
CCC1(COC(NC(=O)c2ccc(Cl)cc2Cl)(C(F)(F)F)C(F)(F)F)COC1 | / | / | -0.17
C[C@@H]1CN([C@@H](C)CO)C(=O)Cc2cc(NS(=O)(=O)c3ccc(F)cc3)ccc2O[C@@H]1CN(C)Cc1ccc(C(=O)Nc2ccccc2N)cc1 | 0 | 53 | -0.19
C[C@H]1CN([C@@H](C)CO)C(=O)c2cccc(NC(=O)Nc3cccc4ccccc34)c2O[C@H]1CN(C)Cc1ccc(C(=O)Nc2ccccc2N)cc1 | -10 | 68* | 0.34
CCOC(=O)C1=NNCC1C(=O)OCC (stereo not drawn) | / | / | -0.18
C[C@@H]1CN([C@@H](C)CO)C(=O)Cc2cc(NC(=O)Nc3ccc4c(c3)OCO4)ccc2O[C@@H]1CN(C)Cc1ccc(C(F)(F)F)cc1 | -8 | 68* | -0.33
C[C@H]1CN([C@@H](C)CO)C(=O)c2cccc(NC(=O)c3ccncc3)c2O[C@H]1CN(C)C(=O)Nc1cccc2ccccc12 | 1 | 75* | 0.14
C[C@H]1CN([C@@H](C)CO)C(=O)Cc2cc(NC(=O)Nc3cccc4ccccc34)ccc2O[C@@H]1CN(C)Cc1ccc(Oc2ccccc2)cc1 | -20 | 70* | 0.11
COc1ccc(S(=O)(=O)Nc2ccc3c(c2)C(=O)N([C@H](C)CO)C[C@@H](C)[C@H](CN(C)Cc2ccc(Oc4ccccc4)cc2)O3)cc1 | -26 | 32 | 0.16
C[C@@H]1CN([C@H](C)CO)C(=O)c2cccc(NC(=O)Nc3ccccc3)c2O[C@H]1CN(C)Cc1ccc(Oc2ccccc2)cc1 | -20 | 34 | -0.4
COc1ccc(C#Cc2cnc3c(c2)C(=O)N([C@H](C)CO)C[C@H](C)[C@H](CN(C)S(=O)(=O)c2ccccc2)O3)cc1OC | / | 37 | 0.078
C=CC[C@]1(C(=O)NCCN2CCOCC2)COC(c2ccc(OCCCO)cc2)=N1 | / | / | 0.23
C[C@@H]1CN([C@H](C)CO)C(=O)c2cccc(NC(=O)Nc3ccc(C(F)(F)F)cc3)c2O[C@@H]1CN(C)CC1CCCCC1 | -29 | 14 | 0.0085
